From PMC2757082 (Biopolymers, 2009)
Several values for one entry are separate records, joined by “and”; a condition that tells them apart may be missing. Equal entries are not always repeated. Where two headings read alike, the source gives them in different places.

Key:
Assay type in all cases: biochemical
[1] = target: F1Fo-ATPase from E. coli in liposomes (Escherichia coli, UniProt P0ABB4)
[2] = target: E. coli membrane F1Fo-ATPase (Escherichia coli, UniProt P0ABB4); experiment: E. coli everted membrane ATP hydrolysis steady-state kinetic assay
How it was run: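 Everted membrane vesicles came from E. coli strain LE392 and were used at 33 μg mL⁻¹, with 5 mM KCN to block chemiosmotic phosphorylation. ATP hydrolysis was read by the NADH-coupled assay, with aurovertin at 1% DMSO final. Michaelis-Menten fits of initial velocity gave apparent kinetic parameters at each inhibitor concentration. Secondary plots were fit with eqs 2–4, assuming residual catalytic activity at saturating inhibitor.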

[3] = target: T1, F1Fo-ATPase in bovine SMPs (Bos taurus, UniProt P00829); experiment: Bovine SMP ATP hydrolysis steady-state kinetic assay; details: for Vmax2 (maximal catalytic rate of ESI complex) / Ki: Bovine, ±SE
[4] = target: T1, F1Fo-ATPase in bovine SMPs; experiment: Bovine SMP ATP synthesis steady-state kinetic assay; details: for Ki: Bovine, ±SE
How it was run: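 ATP synthesis by bovine heart SMPs was read by coupling ATP production to NADP⁺ reduction at varied ADP (1.875–1200 μM). SMPs were preincubated 5 min with aurovertin (1% DMSO final) or DMSO control before substrate or coupling reagents. Apparent parameters came from Michaelis-Menten fits at each inhibitor level, with secondary plots fit by eqs 2–4. 3D fits of velocity against MgADP and inhibitor used eq 6 (mixed inhibition model).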

[5] = HMM-based FRET level assignment, presence of aurovertin
[6] = aurovertin and ATP, Gaussian fit
[7] = bovine, synthesis vs hydrolysis

F1Fo-ATPase from E. coli in liposomes, sequence (P0ABB4 2-460 limits assumed): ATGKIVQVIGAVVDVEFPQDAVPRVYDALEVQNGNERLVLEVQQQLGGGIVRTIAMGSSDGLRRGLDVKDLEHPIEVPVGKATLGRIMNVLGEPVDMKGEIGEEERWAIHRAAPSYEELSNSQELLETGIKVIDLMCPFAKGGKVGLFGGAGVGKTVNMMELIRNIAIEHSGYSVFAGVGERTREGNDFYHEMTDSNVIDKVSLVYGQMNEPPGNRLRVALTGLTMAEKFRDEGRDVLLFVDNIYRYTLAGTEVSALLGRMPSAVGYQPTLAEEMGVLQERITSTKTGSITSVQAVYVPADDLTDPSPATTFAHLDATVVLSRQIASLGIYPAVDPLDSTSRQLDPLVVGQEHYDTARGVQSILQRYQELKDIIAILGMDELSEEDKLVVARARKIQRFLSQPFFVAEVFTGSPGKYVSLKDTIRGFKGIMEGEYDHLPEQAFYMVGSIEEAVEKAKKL

CC[C@H]1O[C@]2(C)[C@H](OC(C)=O)[C@@]1(C)O[C@@H](/C=C/C=C/C=C/c1oc(=O)cc(OC)c1C)[C@@H]2O [aurovertin, Aurovertin B]
remaining activity (turnover ratio in presence and absence of aurovertin) ([1]; 20 μM drug, 1 mM ATP): about 60%
dwell time decay component τ [1, 5]: 28 ± 11 ms
dwell time rise time τ [1, 5]: 16 ± 8 ms
proximity factor P maximum, H level [1, 6]: 0.75
proximity factor P maximum, L level [1, 6]: 0.31
proximity factor P maximum, M level [1, 6]: 0.51
fraction of F1Fo-ATPases showing stepwise changing FRET levels ([1]; saturating (20 μM) aurovertin, of 3685 marked photon bursts): 10.4%
Vmax2 (maximal catalytic rate of ESI complex) ([2]; E. coli, 3D fit eq 5, n(E)=2, n(ES)=1, ±SE): 0.06 ± 0.01 µmol/min/mg
residual activity at saturating aurovertin ([2]; everted E. coli membranes, eq 5 fit): ~ 20% and 20%
Ki ([2]; read-out: Ki(E), E. coli, 3D fit eq 5, n(E)=2, n(ES)=1, ±SE): 0.43 ± 0.07 µM
Ki ([2]; read-out: Ki(ES), E. coli, 3D fit eq 5, n(E)=2, n(ES)=1, ±SE): 0.15 ± 0.02 µM
increase of the value of Vmax/Km ([3]; ATP hydrolysis, saturating aurovertin concentrations): 50%
Vmax2 (maximal catalytic rate of ESI complex) ([3]; ATP hydrolysis, 3D fit eq 5, n(E)=1, n(ES)=1): 0.23 ± 0.01 µmol/min/mg
Vmax2 (maximal catalytic rate of ESI complex) ([3]; ATP hydrolysis, 3D fit eq 5, n(E)=2, n(ES)=1): 0.22 ± 0.01 µmol/min/mg
mechanism of inhibition of ATP hydrolysis ([3]; bovine SMPs): mixed mechanism of inhibition
Ki ([3]; read-out: Ki(E), ATP hydrolysis, 3D fit eq 5, n(E)=1, n(ES)=1): 0.82 ± 0.25 µM
Ki ([3]; read-out: Ki(E), ATP hydrolysis, 3D fit eq 5, n(E)=2, n(ES)=1): 0.96 ± 0.25 µM
Ki ([3]; read-out: Ki(ES), ATP hydrolysis, 3D fit eq 5, n(E)=1, n(ES)=1): 0.119 ± 0.017 µM
Ki ([3]; read-out: Ki(ES), ATP hydrolysis, 3D fit eq 5, n(E)=2, n(ES)=1): 0.12 ± 0.017 µM
decrease of the value of Vmax for catalysis of ATP hydrolysis ([3]; saturating aurovertin, fit eq 2-4, n=1): ~ 2.5 fold
enzyme activity at saturating substrate and inhibitor concentrations ([4]; ATP synthesis): inactive
increase in the value of the apparent Km ([4]; ATP synthesis, bovine SMPs): > 2 fold
mechanism of inhibition of ATP synthesis ([4]; bovine SMPs): mixed inhibitor
decrease of Ki(E) during ATP synthesis versus hydrolysis [4, 7]: 60 fold
decrease of Ki(ES) during ATP synthesis versus hydrolysis [4, 7]: 5 fold
Ki ([4]; read-out: Ki(E), ATP synthesis, 3D fit eq 6, n(E)=1, n(ES)=1): 0.013 ± 0.004 µM
Ki ([4]; read-out: Ki(E), ATP synthesis, 3D fit eq 6, n(E)=2, n(ES)=1): 0.016 ± 0.002 µM
Ki ([4]; read-out: Ki(ES), ATP synthesis, 3D fit eq 6, n(E)=1, n(ES)=1): 0.022 ± 0.003 µM
Ki ([4]; read-out: Ki(ES), ATP synthesis, 3D fit eq 6, n(E)=2, n(ES)=1): 0.025 ± 0.004 µM
